Data on 16 molecules can be found in ChEMBL document CHEMBL4184263, “Synthetic analogues of the montanine-type alkaloids with activity against apoptosis-resistant cancer cells” (2018).

Active and inactive are the calls of the source. The calls are words filed in the database; no cut-off is given here.

Assay [1] relates to A549. Nature of the assay: Growth inhibition of apoptosis resistant human A549 cells assessed as reduction in cell viability incubated for 72 hrs by MTT assay. It counts as functional. The note with it: A549, 72 h. In short, it runs like this:
(§1)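 Cells were grown at 37 °C, 95% humidity and 5% CO₂, trypsinized and seeded. After 24 h they were treated for 72 h with compound from 10 nM to 100 μM, prepared from a 10 mM DMSO stock, or left untreated. Viability was read as MTT reduction to formazan, with untreated control optical density set as 100%. The 50% growth-reducing concentration was derived as the mean of experiments run in sextuplicate.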

The test system of assay [2] is SK-MEL-28. Nature of the assay: Growth inhibition of apoptosis resistant human SK-MEL-28 cells assessed as reduction in cell viability incubated for 72 hrs by MTT assay. In kind it is functional. The note with it: SK-MEL-28, 72 h. Summed up: as §1
Assay [3] has as its system U373 MG. Nature of the assay: Growth inhibition of apoptosis resistant human U373 cells assessed as reduction in cell viability incubated for 72 hrs by MTT assay. It counts as functional, U-373MG ATCC. In short, it runs like this: as §1
Assay [4] concerns MCF7. Nature of the assay: Growth inhibition of apoptosis sensitive human MCF7 cells assessed as reduction in cell viability incubated for 72 hrs by MTT assay. In kind it is functional. As to conditions: MCF7, 72 h. In short, it runs like this:
as §1

Assay [5] has as its system Hs 683. Nature of the assay: Growth inhibition of apoptosis sensitive human Hs683 cells assessed as reduction in cell viability incubated for 72 hrs by MTT assay. It counts as functional. As to conditions: Hs 683, 72 h. Summed up:
as §1

The test system of assay [6] is B16-F10. Nature of the assay: Growth inhibition of apoptosis sensitive mouse B16F10 cells assessed as reduction in cell viability incubated for 72 hrs by MTT assay. It counts as functional. As to conditions: B16-F10, 72 h. In short, it runs like this: as §1
The species entered for assay [7] is Homo sapiens. Nature of the assay: Antiproliferative activity against human GSC22 cells assessed as inhibition of cell proliferation at 1 uM incubated for 72 hrs by bromodeoxyuridine incorporation based immunoassay. In kind it is functional. In short, it runs like this: (§2)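 Patient-derived glioblastoma stem-like GSC22 cells were seeded at 1×10^3 cells/well and cultured for 24 h. They were then exposed for 72 h to compound at 1 μM to 30 μM, with DMSO as vehicle control. BrdU was added for the final 4 h. Incorporation was detected with a peroxidase-conjugated anti-BrdU antibody and substrate reaction read at 450/550 nm. Data are mean ± SEM, n=3, compared with vehicle.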

Assay [8] is described as follows: Antiproliferative activity against human GSC22 cells assessed as inhibition of cell proliferation at 10 uM incubated for 72 hrs by bromodeoxyuridine incorporation based immunoassay. In kind it is functional. In short, it runs like this:
as §2

With `CO[C@H]1C[C@H]2C(=C[C@@H]1Cl)[C@H]1C[N@@]2Cc2c(I)c3c(c(I)c21)OCO3`, the GI50 was 78 µM in assay [1]; above 100 µM in assay [2]; above 100 µM in assay [3]; 78 µM in assay [4]; 71 µM in assay [5]; 39 µM in assay [6].
Regarding `C#CCO[C@H]1C=C2[C@H]3C[N@@](Cc4cc5c(cc43)OCO5)[C@H]2C[C@@H]1OC`, the GI50 in assay [1] stood at 23 µM; in assay [2], 28 µM; in assay [3] it was 42 µM; in assay [4], 28 µM; in assay [5], 24 µM; in assay [6] it was 10 µM.
In the case of `CO[C@H]1C[C@H]2C(=C[C@@H]1O)[C@H]1CN2Cc2cc3c(cc21)OCO3`, the GI50 in assay [1] was found to be 5 µM; in assay [2] it was 8 µM; in assay [3], 31 µM; in assay [4] it was 13 µM; in assay [5] it was 4 µM; in assay [6], 8 µM.
For the molecule `CCO[C@H]1C=C2[C@H]3C[N@@](Cc4cc5c(cc43)OCO5)[C@H]2C[C@@H]1OC`, the GI50 in assay [1] is 59 µM; in assay [2], above 100 µM; in assay [3], above 100 µM; in assay [4], 82 µM; in assay [5], above 100 µM; in assay [6], 40 µM.
`CO[C@H]1C[C@H]2C(=C[C@@H]1Cl)[C@H]1C[N@@]2Cc2cc3c(cc21)OCO3`: the concentration for 50% growth inhibition (GI50) in assay [1] was 6 µM; in assay [2], 26 µM; in assay [3] it was 51 µM; in assay [4], 17 µM; in assay [5] it was 6 µM; in assay [6], 7 µM.
With `CO[C@H]1C[C@H]2C(=C[C@@H]1NCc1ccccc1)[C@H]1C[N@@]2Cc2cc3c(cc21)OCO3`, the GI50 in assay [1] is 59 µM; in assay [2] it was 65 µM; in assay [3] it was 72 µM; in assay [4], 44 µM; in assay [5], 67 µM; in assay [6], 10 µM.
With `CO[C@H]1C[C@H]2C(=C[C@H]1Br)[C@H]1C[N@@]2Cc2cc3c(cc21)OCO3`, the GI50 in assay [1] stood at 9 µM; in assay [2] it was 18 µM; in assay [3], 25 µM; in assay [4] it was 19 µM; in assay [5] it was 5 µM; in assay [6], 7 µM.
For the molecule `CO[C@H]1C[C@H]2C(=C[C@@H]1c1c[nH]c3ccccc13)[C@H]1C[N@@]2Cc2cc3c(cc21)OCO3`, the GI50 in assay [1] was 18 µM; in assay [2], 9 µM; in assay [3], 9 µM; in assay [4], 23 µM; in assay [5], 24 µM; in assay [6] it was 4 µM. Also, the inhibition entry in assay [7] is “Active”. In assay [8], the inhibition at 10 µM lay within 80 to 95%.
`CO[C@H]1C[C@H]2C(=C[C@@H]1c1ccc[nH]1)[C@H]1C[N@@]2Cc2cc3c(cc21)OCO3`: the 50% growth inhibitory concentration (GI50) in assay [1] was 86 µM; in assay [2] it was 67 µM; in assay [3] it was above 100 µM; in assay [4] it was 68 µM; in assay [5] it was 95 µM; in assay [6] it was 11 µM.
Turning to `C#CC[N@@+]12Cc3cc4c(cc3[C@H](C1)C1=C[C@H](Cl)[C@@H](OC)C[C@@H]12)OCO4`, the GI50 in assay [1], in assay [2], in assay [3], in assay [4], in assay [5] and in assay [6] was above 100 µM throughout.
With `CO[C@H]1C=C2[C@H]3C[N@@](Cc4cc5c(cc43)OCO5)[C@H]2C[C@@H]1OC`, the GI50 came out at 3 µM in assay [1]; 4 µM in assay [2]; 5 µM in assay [3]; 4 µM in assay [4]; 3 µM in assay [5]; 3 µM in assay [6]. In assay [7], the inhibition result was “Active”. Moreover, the inhibition at 10 µM in assay [8] lay in the range of 80 to 95%.
In the case of `CO[C@@H]1C=C[C@@]23c4cc5c(cc4CN(C[C@@H]2O)[C@H]3C1)OCO5` [(+)-HAEMANTHAMINE], the inhibition entry in assay [7] was “Active”. Also, the inhibition at 10 µM in assay [8] is 80 to 95%.
Take `C=CCO[C@H]1C=C2[C@H]3C[N@@](Cc4cc5c(cc43)OCO5)[C@H]2C[C@@H]1OC`: the GI50 in assay [1] was determined as 10 µM; in assay [2], 14 µM; in assay [3] it was 20 µM; in assay [4] it was 20 µM; in assay [5], 7 µM; in assay [6], 7 µM.
On to `CO[C@H]1C[C@H]2C(=C[C@@H]1Cl)[C@H]1C[N@@+]2([O-])Cc2cc3c(cc21)OCO3`, for which the GI50 in assay [1], in assay [2], in assay [3], in assay [4], in assay [5] and in assay [6] was above 100 µM each time.
In the case of `CO[C@H]1C[C@H]2C(=C[C@@H]1Cl)[C@H]1C[N@@]2Cc2c1cc1c(c2I)OCO1`, the 50% growth inhibitory concentration (GI50) in assay [1], in assay [2], in assay [3], in assay [4], in assay [5] and in assay [6] was above 100 µM each time.
With `CO[C@H]1C[C@H]2C(=C[C@@H]1O)[C@H]1C[N@]2[C@@H](OS(C)(=O)=O)c2cc3c(cc21)OCO3`, the GI50 in assay [1] is above 100 µM; in assay [2] it was above 100 µM; in assay [3], above 100 µM; in assay [4], above 100 µM; in assay [5], above 100 µM; in assay [6] it was 72 µM.
